# Tested on: Escherichia coli
# Assay: Antibacterial activity against Escherichia coli ATCC 35210 at […] degC measured after 72 hr by microdilution method
# Format: functional
# Details: ATCC 35210, 72 h
# In short: (§1)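 Bactericidal endpoint: after the 24 h broth microdilution (1.0×10⁴ CFU per well, LB broth, […] °C), wells were serially subcultured into plates of fresh broth and incubated a further 72 h. MBC was the lowest concentration with no visible growth, taken as 99.5% killing of the original inoculum.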
row,Structure (SMILES),MBC
1,COc1cc(Cc2nnc(Nc3ccccc3)s2)c(S(=O)(=O)N(C)C)cc1OC,46 µM
2,COc1cc(Cc2nnc(Nc3ccc(Cl)cc3)s2)c(S(=O)(=O)N(C)C)cc1OC,85.2 µM

# Tested on: Micrococcus flavus
# Assay: Antibacterial activity against Micrococcus flavus ATCC 10240 at […] degC measured after 24 hr by microdilution method
# Format: functional
# Details: ATCC 10240, 24 h
# In short: (§2)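 Bacteria suspended in sterile saline at 1.0×10⁵ CFU/ml and added at 1.0×10⁴ CFU per well to LB broth with compound (1 mg/ml) in 96-well plates. Incubated 24 h at […] °C. MIC was the lowest concentration without visible growth under a binocular microscope. OD 655 nm was read against a blank and a positive control.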
row,MIC,Structure (SMILES)
1,11.5 µM,COc1cc(Cc2nnc(Nc3ccccc3)s2)c(S(=O)(=O)N(C)C)cc1OC
2,21.3 µM,COc1cc(Cc2nnc(Nc3ccc(Cl)cc3)s2)c(S(=O)(=O)N(C)C)cc1OC

# Tested on: Bacillus cereus
# Assay: Antibacterial activity against clinical isolate Bacillus cereus at […] degC measured after 72 hr by microdilution method
# Format: functional
# Details: not given
# In short: as §1
row,Structure (SMILES),MBC
1,COc1cc(Cc2nnc(Nc3ccccc3)s2)c(S(=O)(=O)N(C)C)cc1OC,46 µM
2,COc1cc(Cc2nnc(Nc3ccc(Cl)cc3)s2)c(S(=O)(=O)N(C)C)cc1OC,21.3 µM

# Tested on: Pseudomonas aeruginosa
# Assay: Antibacterial activity against Pseudomonas aeruginosa ATCC 27853 at […] degC measured after 72 hr by microdilution method
# Format: functional
# Details: ATCC 27853, 72 h
# In short: as §1
row,Structure (SMILES),MBC
1,COc1cc(Cc2nnc(Nc3ccccc3)s2)c(S(=O)(=O)N(C)C)cc1OC,46 µM
2,COc1cc(Cc2nnc(Nc3ccc(Cl)cc3)s2)c(S(=O)(=O)N(C)C)cc1OC,85.2 µM

# Tested on: Proteus mirabilis
# Assay: Antibacterial activity against Proteus mirabilis at […] degC measured after 24 hr by microdilution method
# Format: functional
# Details: not given
# In short: as §2
row,MIC,Structure (SMILES)
1,46 µM,COc1cc(Cc2nnc(Nc3ccccc3)s2)c(S(=O)(=O)N(C)C)cc1OC
2,21.3 µM,COc1cc(Cc2nnc(Nc3ccc(Cl)cc3)s2)c(S(=O)(=O)N(C)C)cc1OC

# Tested on: Listeria monocytogenes
# Assay: Antibacterial activity against Listeria monocytogenes NCTC 7973 at […] degC measured after 24 hr by microdilution method
# Format: functional
# Details: NCTC 7973, 24 h
# In short: as §2
row,MIC,Structure (SMILES)
1,46 µM,COc1cc(Cc2nnc(Nc3ccccc3)s2)c(S(=O)(=O)N(C)C)cc1OC
2,85.2 µM,COc1cc(Cc2nnc(Nc3ccc(Cl)cc3)s2)c(S(=O)(=O)N(C)C)cc1OC

# Tested on: Bacillus cereus
# Assay: Antibacterial activity against clinical isolate Bacillus cereus at […] degC measured after 24 hr by microdilution method
# Format: functional
# Details: not given
# In short: as §2
row,MIC,Structure (SMILES)
1,23 µM,COc1cc(Cc2nnc(Nc3ccccc3)s2)c(S(=O)(=O)N(C)C)cc1OC
2,10.7 µM,COc1cc(Cc2nnc(Nc3ccc(Cl)cc3)s2)c(S(=O)(=O)N(C)C)cc1OC

# Tested on: Staphylococcus aureus
# Assay: Antibacterial activity against Staphylococcus aureus ATCC 6538 at […] degC measured after 24 hr by microdilution method
# Format: functional
# Details: ATCC 6538, 24 h
# In short: as §2
row,MIC,Structure (SMILES)
1,46 µM,COc1cc(Cc2nnc(Nc3ccccc3)s2)c(S(=O)(=O)N(C)C)cc1OC
2,21.3 µM,COc1cc(Cc2nnc(Nc3ccc(Cl)cc3)s2)c(S(=O)(=O)N(C)C)cc1OC

# Tested on: Aspergillus fumigatus
# Assay: Antifungal activity against plant isolate Aspergillus fumigatus at 28 degC measured after 72 hr by microdilution method
# Format: functional
# Details: not given
# In short: (§3)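 Fungi were kept on malt agar at 4 °C. Spores were washed off with sterile 0.85% saline containing 0.1% Tween 80 and adjusted to about 1.0×10⁵ per well. Compounds were dissolved in DMSO (1 mg/ml stock) and serially diluted in malt broth with inoculum in 96-well plates, 72 h at 28 °C, for MIC. MFC came from subculture into fresh broth for a further 72 h at 28 °C.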
Structure (SMILES),MFC,MIC
COc1cc(Cc2nnc(Nc3ccccc3)s2)c(S(=O)(=O)N(C)C)cc1OC,46 µM,11.5 µM
COc1cc(Cc2nnc(Nc3ccc(Cl)cc3)s2)c(S(=O)(=O)N(C)C)cc1OC,42.6 µM,10.7 µM

# Tested on: Fulvia fulva
# Assay: Antifungal activity against Passalora fulva TK5318 at 28 degC measured after 72 hr by microdilution method
# Format: functional
# Details: TK5318, 72 h
# In short: as §3
MIC,Structure (SMILES),MFC
11.5 µM,COc1cc(Cc2nnc(Nc3ccccc3)s2)c(S(=O)(=O)N(C)C)cc1OC,23 µM
21.3 µM,COc1cc(Cc2nnc(Nc3ccc(Cl)cc3)s2)c(S(=O)(=O)N(C)C)cc1OC,85.2 µM

# Tested on: Salmonella typhimurium
# Assay: Antibacterial activity against Salmonella enterica subsp. enterica serovar Typhimurium ATCC 13311 at […] degC measured after 24 hr by microdilution method
# Format: functional
# Details: ATCC 13311, 24 h
# In short: as §2
row,MIC,Structure (SMILES)
1,46 µM,COc1cc(Cc2nnc(Nc3ccccc3)s2)c(S(=O)(=O)N(C)C)cc1OC
2,21.3 µM,COc1cc(Cc2nnc(Nc3ccc(Cl)cc3)s2)c(S(=O)(=O)N(C)C)cc1OC

# Tested on: Micrococcus flavus
# Assay: Antibacterial activity against Micrococcus flavus ATCC 10240 at […] degC measured after 72 hr by microdilution method
# Format: functional
# Details: ATCC 10240, 72 h
# In short: as §1
row,Structure (SMILES),MBC
1,COc1cc(Cc2nnc(Nc3ccccc3)s2)c(S(=O)(=O)N(C)C)cc1OC,17.5 µM
2,COc1cc(Cc2nnc(Nc3ccc(Cl)cc3)s2)c(S(=O)(=O)N(C)C)cc1OC,42.6 µM

# Tested on: Proteus mirabilis
# Assay: Antibacterial activity against Proteus mirabilis at […] degC measured after 72 hr by microdilution method
# Format: functional
# Details: not given
# In short: as §1
row,Structure (SMILES),MBC
1,COc1cc(Cc2nnc(Nc3ccccc3)s2)c(S(=O)(=O)N(C)C)cc1OC,46 µM
2,COc1cc(Cc2nnc(Nc3ccc(Cl)cc3)s2)c(S(=O)(=O)N(C)C)cc1OC,42.6 µM

# Tested on: Pseudomonas aeruginosa
# Assay: Antibacterial activity against Pseudomonas aeruginosa ATCC 27853 at […] degC measured after 24 hr by microdilution method
# Format: functional
# Details: ATCC 27853, 24 h
# In short: as §2
row,MIC,Structure (SMILES)
1,46 µM,COc1cc(Cc2nnc(Nc3ccccc3)s2)c(S(=O)(=O)N(C)C)cc1OC
2,42.6 µM,COc1cc(Cc2nnc(Nc3ccc(Cl)cc3)s2)c(S(=O)(=O)N(C)C)cc1OC

# Tested on: Aspergillus versicolor
# Assay: Antifungal activity against Aspergillus versicolor ATCC 11730 at 28 degC measured after 72 hr by microdilution method
# Format: functional
# Details: ATCC 11730, 72 h
# In short: as §3
MIC,Structure (SMILES),MFC
11.5 µM,COc1cc(Cc2nnc(Nc3ccccc3)s2)c(S(=O)(=O)N(C)C)cc1OC,23 µM
10.7 µM,COc1cc(Cc2nnc(Nc3ccc(Cl)cc3)s2)c(S(=O)(=O)N(C)C)cc1OC,42.6 µM

# Tested on: Escherichia coli
# Assay: Antibacterial activity against Escherichia coli ATCC 35210 at […] degC measured after 24 hr by microdilution method
# Format: functional
# Details: ATCC 35210, 24 h
# In short: as §2
row,MIC,Structure (SMILES)
1,46 µM,COc1cc(Cc2nnc(Nc3ccccc3)s2)c(S(=O)(=O)N(C)C)cc1OC
2,42.6 µM,COc1cc(Cc2nnc(Nc3ccc(Cl)cc3)s2)c(S(=O)(=O)N(C)C)cc1OC

# Tested on: Penicillium ochrochloron
# Assay: Antifungal activity against Penicillium ochrochloron ATCC 9112 at 28 degC measured after 72 hr by microdilution method
# Format: functional
# Details: ATCC 9112, 72 h
# In short: as §3
MIC,Structure (SMILES),MFC
23 µM,COc1cc(Cc2nnc(Nc3ccccc3)s2)c(S(=O)(=O)N(C)C)cc1OC,46 µM
21.3 µM,COc1cc(Cc2nnc(Nc3ccc(Cl)cc3)s2)c(S(=O)(=O)N(C)C)cc1OC,42.6 µM

# Tested on: Salmonella typhimurium
# Assay: Antibacterial activity against Salmonella enterica subsp. enterica serovar TyphimuriumATCC 13311 at […] degC measured after 72 hr by microdilution method
# Format: functional, Salmonella enterica subsp. enterica serovar Typhimurium
# Details: ATCC 13311, 72 h
# In short: as §1
row,Structure (SMILES),MBC
1,COc1cc(Cc2nnc(Nc3ccccc3)s2)c(S(=O)(=O)N(C)C)cc1OC,92 µM
2,COc1cc(Cc2nnc(Nc3ccc(Cl)cc3)s2)c(S(=O)(=O)N(C)C)cc1OC,42.6 µM

# Tested on: Aspergillus niger
# Assay: Antifungal activity against Aspergillus niger ATCC 6275 at 28 degC measured after 72 hr by microdilution method
# Format: functional
# Details: ATCC 6275, 72 h
# In short: as §3
MIC,Structure (SMILES),MFC
23 µM,COc1cc(Cc2nnc(Nc3ccccc3)s2)c(S(=O)(=O)N(C)C)cc1OC,46 µM
10.7 µM,COc1cc(Cc2nnc(Nc3ccc(Cl)cc3)s2)c(S(=O)(=O)N(C)C)cc1OC,42.6 µM

# Tested on: Talaromyces funiculosus
# Assay: Antifungal activity against Talaromyces funiculosus ATCC 36839 at 28 degC measured after 72 hr by microdilution method
# Format: functional
# Details: ATCC 36839, 72 h
# In short: as §3
MIC,Structure (SMILES),MFC
11.5 µM,COc1cc(Cc2nnc(Nc3ccccc3)s2)c(S(=O)(=O)N(C)C)cc1OC,23 µM
10.7 µM,COc1cc(Cc2nnc(Nc3ccc(Cl)cc3)s2)c(S(=O)(=O)N(C)C)cc1OC,21.3 µM

# Tested on: Trichoderma viride
# Assay: Antifungal activity against Hypocrea rufa IAM 5061 at 28 degC measured after 72 hr by microdilution method
# Format: functional
# Details: IAM 5061, 72 h
# In short: as §3
MIC,Structure (SMILES),MFC
11.5 µM,COc1cc(Cc2nnc(Nc3ccccc3)s2)c(S(=O)(=O)N(C)C)cc1OC,23 µM
10.7 µM,COc1cc(Cc2nnc(Nc3ccc(Cl)cc3)s2)c(S(=O)(=O)N(C)C)cc1OC,21.3 µM

# Tested on: Staphylococcus aureus
# Assay: Antibacterial activity against Staphylococcus aureus ATCC 6538 at […] degC measured after 72 hr by microdilution method
# Format: functional
# Details: ATCC 6538, 72 h
# In short: as §1
row,Structure (SMILES),MBC
1,COc1cc(Cc2nnc(Nc3ccccc3)s2)c(S(=O)(=O)N(C)C)cc1OC,92 µM
2,COc1cc(Cc2nnc(Nc3ccc(Cl)cc3)s2)c(S(=O)(=O)N(C)C)cc1OC,42.6 µM

# Tested on: Aspergillus flavus
# Assay: Antifungal activity against Aspergillus flavus ATCC 9643 at 28 degC measured after 72 hr by microdilution method
# Format: functional
# Details: ATCC 9643, 72 h
# In short: as §3
MIC,Structure (SMILES),MFC
23 µM,COc1cc(Cc2nnc(Nc3ccccc3)s2)c(S(=O)(=O)N(C)C)cc1OC,46 µM
10.7 µM,COc1cc(Cc2nnc(Nc3ccc(Cl)cc3)s2)c(S(=O)(=O)N(C)C)cc1OC,42.6 µM

# Tested on: Listeria monocytogenes
# Assay: Antibacterial activity against Listeria monocytogenes NCTC 7973 at […] degC measured after 72 hr by microdilution method
# Format: functional
# Details: NCTC 7973, 72 h
# In short: as §1
row,Structure (SMILES),MBC
1,COc1cc(Cc2nnc(Nc3ccccc3)s2)c(S(=O)(=O)N(C)C)cc1OC,92 µM
2,COc1cc(Cc2nnc(Nc3ccc(Cl)cc3)s2)c(S(=O)(=O)N(C)C)cc1OC,85.2 µM

# Reference: ChEMBL document CHEMBL3045677, “Sulfonamide-1,2,4-thiadiazole derivatives as antifungal and antibacterial agents: synthesis, biological evaluation, lipophilicity, and conformational studies” (2010)
